Measured values taken from ChEMBL document CHEMBL4152263, “Novel anticancer hybrids from diazen-1-ium-1,2-diolate nitric oxide donor and ROS inducer plumbagin: Design, synthesis and biological evaluations” (Eur J Med Chem, 2018).
Calls of active or inactive are those of the source. The rule behind the calls is not given here.

Legend:
[1] = system: A549; assay: Cytotoxicity against human A549 cells assessed as growth inhibition at 10 uM after 48 hrs by MTT assay relative to control; type: functional; details: A549, 48 h, read-out: GI
Method in brief: (§1)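 Single-concentration MTT screen. Cells were seeded, allowed to adhere for 24 h, and exposed to compound for 48 h. MTT (5 mg/mL) was added for the last 4 h, then DMSO, with absorbance read at 570 nm. Result is inhibition rate (%) at the stated concentration; mean of three independent experiments.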

[2] = system: A549; assay: Cytotoxicity against human A549 cells assessed as growth inhibition at 5 uM after 24 hrs in presence of nitric oxide scavenger carboxy-PTIO by MTT assay
[3] = system: HK-2; assay: Cytotoxicity against human HK2 cells assessed as growth inhibition after 48 hrs by MTT assay; type: cell-based; details: HK-2, 48 h
Method in brief: (§2)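 Cells seeded at 5.0 × 10^4/ml and left 24 h to adhere, then exposed to a range of test-compound concentrations for 44 h. MTT (5 mg/mL) was added for a further 4 h at 37 °C. Supernatant was removed, DMSO added, and OD read at 570 nm. IC50 after 48 h total exposure; mean ± SD, n = 3.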

[4] = system: MDA-MB-231; assay: Cytotoxicity against human MDA-MB-231 cells assessed as growth inhibition at 10 uM after 48 hrs by MTT assay relative to control; type: functional; details: MDA-MB-231, 48 h, read-out: GI; method in brief: as §1
[5] = Drug metabolism in human A549 cells assessed as nitric oxide production at 5 uM after 24 hrs by Griess assay; type: ADME, cell-based; details: a549, 24 h
Method in brief: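 A549 cells were plated at 5.0 × 10^4/ml and treated in triplicate with compound at 5 μM for varying times up to 24 h. NO release was quantified as nitrite plus nitrate by Griess assay (commercial kit); mean ± SD, n = 3.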

[6] = system: MDA-MB-231; assay: Cytotoxicity against human MDA-MB-231 cells assessed as growth inhibition after 48 hrs by MTT assay; type: functional, cell-based; details: MDA-MB-231, 48 h; method in brief: as §2
[7] = system: HepG2; assay: Cytotoxicity against human HepG2 cells assessed as growth inhibition after 48 hrs by MTT assay; type: functional, cell-based; details: HepG2, 48 h; method in brief: as §2
[8] = system: A549; assay: Cytotoxicity against human A549 cells assessed as growth inhibition after 48 hrs by MTT assay; type: functional, cell-based; details: A549, 48 h; method in brief: as §2
[9] = system: HepG2; assay: Cytotoxicity against human HepG2 cells assessed as growth inhibition at 10 uM after 48 hrs by MTT assay relative to control; type: functional; details: HepG2, 48 h, read-out: GI; method in brief: as §1
[10] = system: HCT-116; assay: Cytotoxicity against human HCT116 cells assessed as growth inhibition after 48 hrs by MTT assay; type: functional, cell-based; details: HCT-116, 48 h; method in brief: as §2
[11] = system: WRL68; assay: Cytotoxicity against human WRL68 cells assessed as growth inhibition after 48 hrs by MTT assay; type: cell-based; details: WRL68, 48 h; method in brief: as §2
[12] = Drug metabolism in human A549 cells assessed as nitric oxide production at 5 uM after 24 hrs in presence of nitric oxide scavenger carboxy-PTIO by Griess assay; type: ADME, cell-based; details: a549, 24 h
Method in brief: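 A549 cells were pre-incubated with the NO scavenger carboxy-PTIO (50 μM) for 1 h, then treated with compound (5 μM) for 24 h. Proliferation was read by MTT and NO by Griess assay (nitrite/nitrate); mean ± SD of three independent experiments.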

[13] = system: A549; assay: Induction of reactive oxygen species formation in human A549 cells at 5 uM after 24 hrs by DCFH-DA probe-based flow cytometric analysis relative to control; type: functional
[14] = system: A549; assay: Induction of apoptosis in human A549 cells assessed as viable cells at 1 uM after 24 hrs by FITC-annexin V/propidium iodide staining-based flow cytometric analysis (reference value: 97.7%); type: functional; details: A549, 24 h, read-out: Activity
[15] = system: A549; assay: Induction of apoptosis in human A549 cells assessed as late apoptotic cells at 1 uM after 24 hrs by FITC-annexin V/propidium iodide staining-based flow cytometric analysis (reference value: 0.36%); type: functional
[16] = system: A549; assay: Induction of apoptosis in human A549 cells assessed as necrotic cells at 2 uM after 24 hrs by FITC-annexin V/propidium iodide staining-based flow cytometric analysis (reference value: 0.055%); type: functional
[17] = system: A549; assay: Induction of apoptosis in human A549 cells assessed as necrotic cells at 4 uM after 24 hrs by FITC-annexin V/propidium iodide staining-based flow cytometric analysis (reference value: 0.055%); type: functional
[18] = system: A549; assay: Induction of apoptosis in human A549 cells assessed as early apoptotic cells at 2 uM after 24 hrs by FITC-annexin V/propidium iodide staining-based flow cytometric analysis (reference value: 1.87%); type: functional
[19] = system: A549; assay: Induction of apoptosis in human A549 cells assessed as late apoptotic cells at 2 uM after 24 hrs by FITC-annexin V/propidium iodide staining-based flow cytometric analysis (reference value: 0.36%); type: functional
[20] = system: A549; assay: Induction of apoptosis in human A549 cells assessed as early apoptotic cells at 4 uM after 24 hrs by FITC-annexin V/propidium iodide staining-based flow cytometric analysis (reference value: 1.87%); type: functional
[21] = system: A549; assay: Induction of apoptosis in human A549 cells assessed as viable cells at 2 uM after 24 hrs by FITC-annexin V/propidium iodide staining-based flow cytometric analysis (reference value: 97.7%); type: functional; details: A549, 24 h, read-out: Activity
[22] = system: A549; assay: Induction of apoptosis in human A549 cells assessed as necrotic cells at 1 uM after 24 hrs by FITC-annexin V/propidium iodide staining-based flow cytometric analysis (reference value: 0.055%); type: functional
[23] = system: A549; assay: Induction of apoptosis in human A549 cells assessed as early apoptotic cells at 1 uM after 24 hrs by FITC-annexin V/propidium iodide staining-based flow cytometric analysis (reference value: 1.87%); type: functional
[24] = system: A549; assay: Induction of apoptosis in human A549 cells assessed as increase in late apoptotic cells after 24 hrs by FITC-annexin V/propidium iodide staining-based flow cytometric analysis; type: functional, cell-based
[25] = system: A549; assay: Induction of apoptosis in human A549 cells assessed as viable cells at 4 uM after 24 hrs by FITC-annexin V/propidium iodide staining-based flow cytometric analysis (reference value: 97.7%); type: functional; details: A549, 24 h, read-out: Activity
[26] = system: A549; assay: Induction of apoptosis in human A549 cells assessed as late apoptotic cells at 4 uM after 24 hrs by FITC-annexin V/propidium iodide staining-based flow cytometric analysis (reference value: 0.36%); type: functional
[27] = system: MDA-MB-231; assay: Cytotoxicity against human MDA-MB-231 cells assessed as growth inhibition at 20 uM after 48 hrs by MTT assay relative to control; type: functional; details: MDA-MB-231, 48 h, read-out: GI; method in brief: as §1
[28] = system: HepG2; assay: Cytotoxicity against human HepG2 cells assessed as growth inhibition at 20 uM after 48 hrs by MTT assay relative to control; type: functional; details: HepG2, 48 h, read-out: GI; method in brief: as §1
[29] = system: A549; assay: Cytotoxicity against human A549 cells assessed as growth inhibition at 20 uM after 48 hrs by MTT assay relative to control; type: functional; details: A549, 48 h, read-out: GI; method in brief: as §1
[30] = system: MDA-MB-231; assay: Cytotoxicity against human MDA-MB-231 cells assessed as growth inhibition at 40 uM after 48 hrs by MTT assay relative to control; type: functional; details: MDA-MB-231, 48 h, read-out: GI; method in brief: as §1
[31] = system: HepG2; assay: Cytotoxicity against human HepG2 cells assessed as growth inhibition at 40 uM after 48 hrs by MTT assay relative to control; type: functional; details: HepG2, 48 h, read-out: GI; method in brief: as §1
[32] = system: A549; assay: Cytotoxicity against human A549 cells assessed as growth inhibition at 40 uM after 48 hrs by MTT assay relative to control; type: functional; details: A549, 48 h, read-out: GI; method in brief: as §1

| SMILES | inhibition of growth at 10 µM [1] | IC50 [3] | inhibition of growth at 10 µM [4] | IC50 [6] | IC50 [7] | IC50 [8] | inhibition of growth at 10 µM [9] | IC50 [10] | IC50 [11] | also measured |
| --- | --- | --- | --- | --- | --- | --- | --- | --- | --- | --- |
| CC1=C(CCCC(=O)OCO/[N+]([O-])=N/N2CCCCC2)C(=O)c2c(O)cccc2C1=O | 86.7% | 17.7 µM | 83.6% | 4.92 µM | 6.68 µM | 4.27 µM | 80.3% | 5.26 µM | > 40 µM | growth inhibition (GI) [2]: inactive; Drug metabolism [5]: Metabolite_Detected; Drug metabolism [12]: Metabolite_Notdetected |
| CC1=CC(=O)c2c(O)cccc2C1=O [PLUMBAGIN] | 60.7% | 23.6 µM | 73.8% | 6.5 µM | 9.17 µM | 8.9 µM | 58.9% | 9.8 µM | 15.4 µM | fold change (FC) [13]: 1.34 |
| CC1=C(CCC(=O)OCO/[N+]([O-])=N/N2CCCCC2)C(=O)c2c(O)cccc2C1=O | 45% | 27.7 µM | 40.1% | 11.7 µM | 14.4 µM | 10.8 µM | 35.1% | 20.2 µM | 28.2 µM |  |
| CC1=C(CCCC(=O)OCCCCO/[N+]([O-])=N/N2CCOCC2)C(=O)c2c(O)cccc2C1=O | 38.2% |  | 30.6% |  |  |  | 32.2% |  |  |  |
| CC1=C(CCCC(=O)OCO/[N+]([O-])=N/N2CCOCC2)C(=O)c2c(O)cccc2C1=O | 91.2% | 23.5 µM | 88.3% | 4.12 µM | 5.52 µM | 3.48 µM | 75.4% | 4.21 µM | > 40 µM | viability at 1 µM [14]: 92.2%; growth inhibition (GI) [2]: inactive; Activity [15]: 4.18%; Activity [16]: 6.53%; Activity [17]: 17.3%; Activity [18]: 3.74%; Drug metabolism [5]: Metabolite_Detected; Activity [19]: 10.1%; Activity [20]: 6.93%; viability at 2 µM [21]: 79.6%; Activity [22]: 1.56%; fold change (FC) [13]: 1.64; Activity [23]: 2.09%; Activity [24]: Dose-dependent effect; Drug metabolism [12]: Metabolite_Notdetected; viability at 4 µM [25]: 45.4%; Activity [26]: 30.3% |
| [O-]/[N+](=N\OCCl)N1CCOCC1 | 19.1% |  | 13.3% |  |  |  | 16.4% |  |  |  |
| CC1=C(CCC(=O)OCO/[N+]([O-])=N/N2CCOCC2)C(=O)c2c(O)cccc2C1=O | 40.3% | 24.6 µM | 37.2% | 13.5 µM | 16.5 µM | 12.3 µM | 31.3% | 15.6 µM | 19.3 µM |  |
| CC1=C(CCCC(=O)OCO/[N+]([O-])=N/N2CCCC2)C(=O)c2c(O)cccc2C1=O | 65.6% | 18.1 µM | 70.8% | 6.97 µM | 7.12 µM | 9.24 µM | 69.7% | 9.32 µM | 16.6 µM |  |
| [O-]/[N+](=N\OCCl)N1CCCCC1 | 10.8% |  | 11.4% |  |  |  | 17.6% |  |  |  |
| CC1=C(CCCC(=O)OCCCO/[N+]([O-])=N/N2CCOCC2)C(=O)c2c(O)cccc2C1=O | 11.3% |  | 9.5% |  |  |  | 8.2% |  |  |  |
| CC1=C(CCC(=O)OCCCCO/[N+]([O-])=N/N2CCOCC2)C(=O)c2c(O)cccc2C1=O | 24.4% |  | 29.4% |  |  |  | 28.8% |  |  |  |
| CC1=C(CCCC(=O)O)C(=O)c2c(O)cccc2C1=O |  |  |  |  |  |  |  |  |  | inhibition of growth at 20 µM [27]: 9.9%; inhibition of growth at 20 µM [28]: 28.6%; inhibition of growth at 20 µM [29]: 8.5% |
| CC1=C(CCCC(=O)OCCO/[N+]([O-])=N/N2CCOCC2)C(=O)c2c(O)cccc2C1=O | 23.7% |  | 26.2% |  |  |  | 25% |  |  |  |
| CC1=C(CCC(=O)OCCCO/[N+]([O-])=N/N2CCOCC2)C(=O)c2c(O)cccc2C1=O | 26.9% |  | 28.6% |  |  |  | 28% |  |  |  |
| CC1=C(CCC(=O)O)C(=O)c2c(O)cccc2C1=O |  |  |  |  |  |  |  |  |  | inhibition of growth at 40 µM [30]: 8.7%; inhibition of growth at 40 µM [31]: 25.3%; inhibition of growth at 40 µM [32]: 12.3% |
| CC1=C(CCC(=O)OCCO/[N+]([O-])=N/N2CCOCC2)C(=O)c2c(O)cccc2C1=O | 30.3% |  | 35.7% |  |  |  | 32.5% |  |  |  |
| CC1=C(CCC(=O)OCO/[N+]([O-])=N/N2CCCC2)C(=O)c2c(O)cccc2C1=O | 32.9% | 25.6 µM | 31.6% | 15.2 µM | 17.8 µM | 16.4 µM | 29.8% | 17.2 µM | 19.5 µM |  |
